What was measured:
Type in all cases: functional
Rattus norvegicus [1] = experiment: Antiinflammatory activity in Sprague-Dawley rat assessed as inhibition of carrageenan-induced paw edema at 12 mg/kg, sc administered post-challenge measured at 5 hrs post compound treatment relative to vehicle-treated control; details: route subcutaneous
Rattus norvegicus [2] = experiment: Antiinflammatory activity in Sprague-Dawley rat assessed as inhibition of carrageenan-induced paw edema at 12 mg/kg, sc administered post-challenge measured at 3 hrs post compound treatment relative to vehicle-treated control; details: route subcutaneous
Mus musculus [3] = experiment: Analgesic activity in Swiss albino mouse assessed as inhibition of phenyl-p-benzoquinone-induced writhing at 120 mg/kg, sc administered 30 mins prior challenge relative to vehicle-treated control; details: route subcutaneous
In short: (§1)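 Male Swiss albino mice, 18–22 g, five per group. Compound suspended in physiological saline with Tween 80 and given sc. At 30 min, 0.03% phenyl-p-benzoquinone given ip at 0.1 mL/10 g body weight. Total writhes per animal counted against a vehicle-treated control group. % change = (treated writhes/control writhes) × 100 − 100.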

Rattus norvegicus [4] = experiment: Antiinflammatory activity in Sprague-Dawley rat assessed as inhibition of carrageenan-induced paw edema at 100 mg/kg, […] measured at 3 hrs post compound treatment relative to vehicle-treated control; details: sc, route subcutaneous
Rattus norvegicus [5] = experiment: Antiinflammatory activity in Sprague-Dawley rat assessed as inhibition of carrageenan-induced paw edema at 100 mg/kg, sc administered post-challenge measured at 5 hrs post compound treatment relative to vehicle-treated control; details: route subcutaneous
Rattus norvegicus [6] = experiment: Antiinflammatory activity in Sprague-Dawley rat assessed as inhibition of carrageenan-induced paw edema at 128 mg/kg, sc administered post-challenge measured at 3 hrs post compound treatment relative to vehicle-treated control; details: route subcutaneous
Mus musculus [7] = experiment: Analgesic activity in Swiss albino mouse assessed as inhibition of phenyl-p-benzoquinone-induced writhing at 128 mg/kg, sc administered 30 mins prior challenge relative to vehicle-treated control; details: route subcutaneous; in short: as §1
Rattus norvegicus [8] = experiment: Antiinflammatory activity in Sprague-Dawley rat assessed as inhibition of carrageenan-induced paw edema at 128 mg/kg, sc administered post-challenge measured at 5 hrs post compound treatment relative to vehicle-treated control; details: route subcutaneous
Mus musculus [9] = experiment: Analgesic activity in Swiss albino mouse assessed as inhibition of phenyl-p-benzoquinone-induced writhing at 56 mg/kg, sc administered 30 mins prior challenge relative to vehicle-treated control; details: route subcutaneous; in short: as §1
Mus musculus [10] = experiment: Analgesic activity in Swiss albino mouse assessed as inhibition of phenyl-p-benzoquinone-induced writhing at 50 mg/kg, sc administered 30 mins prior challenge relative to vehicle-treated control; details: route subcutaneous; in short: as §1
Rattus norvegicus [11] = experiment: Antiinflammatory activity in Sprague-Dawley rat assessed as inhibition of carrageenan-induced paw edema at 64 mg/kg, sc administered post-challenge measured at 5 hrs post compound treatment relative to vehicle-treated control; details: route subcutaneous
Rattus norvegicus [12] = experiment: Antiinflammatory activity in Sprague-Dawley rat assessed as inhibition of carrageenan-induced paw edema at 64 mg/kg, […] measured at 3 hrs post compound treatment relative to vehicle-treated control; details: sc, route subcutaneous
Rattus norvegicus [13] = experiment: Antiinflammatory activity in Sprague-Dawley rat assessed as inhibition of carrageenan-induced paw edema at 120 mg/kg, sc administered post-challenge measured at 5 hrs post compound treatment relative to vehicle-treated control; details: route subcutaneous
Mus musculus [14] = experiment: Analgesic activity in Swiss albino mouse assessed as inhibition of phenyl-p-benzoquinone-induced writhing at 11.8 mg/kg, sc administered 30 mins prior challenge relative to vehicle-treated control; details: route subcutaneous; in short: as §1
Rattus norvegicus [15] = experiment: Antiinflammatory activity in Sprague-Dawley rat assessed as inhibition of carrageenan-induced paw edema at 120 mg/kg, […] measured at 3 hrs post compound treatment relative to vehicle-treated control; details: sc, route subcutaneous

COc1ccc2c(c1)c(CC(=O)O)c(C)n2C(=O)c1ccc(Cl)cc1 [INDOMETHACIN]
inhibition in vivo at 12 mg/kg (Rattus norvegicus [1]): 83% | inhibition in vivo at 12 mg/kg (Rattus norvegicus [2]): 17%

O=C(NN(C(=O)c1ccncc1)c1ccccc1)c1ccncc1
inhibition in vivo at 120 mg/kg (Mus musculus [3]): 84% | inhibition in vivo at 100 mg/kg (Rattus norvegicus [4]): 34% | inhibition in vivo at 100 mg/kg (Rattus norvegicus [5]): 34%

O=C(NN1CCOCC1)c1cccnc1
inhibition in vivo at 128 mg/kg (Rattus norvegicus [6]): 50% | inhibition in vivo at 128 mg/kg (Mus musculus [7]): 6.7% | inhibition in vivo at 128 mg/kg (Rattus norvegicus [8]): 17%

O=C(NNc1ccccn1)c1ccncc1
inhibition in vivo at 120 mg/kg (Mus musculus [3]): 0% | inhibition in vivo at 100 mg/kg (Rattus norvegicus [4]): 83% | inhibition in vivo at 100 mg/kg (Rattus norvegicus [5]): 100%

CCC(=O)O[C@](Cc1ccccc1)(c1ccccc1)[C@H](C)CN(C)C [PROPOXYPHENE]
inhibition in vivo at 56 mg/kg (Mus musculus [9]): 50%

CC(=O)Oc1ccccc1C(=O)O [ASPIRIN]
inhibition in vivo at 50 mg/kg (Mus musculus [10]): 50%

O=C(NN1CCc2ccccc2C1)c1ccncc1
inhibition in vivo at 128 mg/kg (Rattus norvegicus [6]): 17% | inhibition in vivo at 128 mg/kg (Mus musculus [7]): 79% | inhibition in vivo at 128 mg/kg (Rattus norvegicus [8]): 17%

O=C(NNC(=O)c1ccncc1)c1ccccc1
inhibition in vivo at 128 mg/kg (Rattus norvegicus [6]): 17% | inhibition in vivo at 128 mg/kg (Mus musculus [7]): 38.3% | inhibition in vivo at 128 mg/kg (Rattus norvegicus [8]): 0%

CN(C)NC(=O)c1cccnc1
inhibition in vivo at 64 mg/kg (Rattus norvegicus [11]): 0% | inhibition in vivo at 64 mg/kg (Rattus norvegicus [12]): 0% | inhibition in vivo at 128 mg/kg (Mus musculus [7]): 45%

CC(=O)N(NC(=O)c1ccncc1)C(C)=O
inhibition in vivo at 128 mg/kg (Rattus norvegicus [6]): 50% | inhibition in vivo at 128 mg/kg (Mus musculus [7]): 32% | inhibition in vivo at 128 mg/kg (Rattus norvegicus [8]): 17%

O=C(NNc1ccccn1)c1ccccn1
inhibition in vivo at 120 mg/kg (Rattus norvegicus [13]): 100% | inhibition in vivo at 11.8 mg/kg (Mus musculus [14]): 50% | inhibition in vivo at 120 mg/kg (Rattus norvegicus [15]): 100%

Reference: ChEMBL document CHEMBL3243979, “Syntheses of N-substituted 2(3,4)-pyridylcarboxylic acid hydrazides with analgesic and antiinflammatory activity” (1979)
